KCNK9 block: blocks the human KCNK9 two-pore domain potassium channel; HEK293 KCNK9, FluxOR thallium flux fluorescence; active compounds read low; B-score at 10 µM; 310,000 compounds, 1.2% hits; AID 488922;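 active = ratio B-score over 3 SD below the library mean, with starting fluorescence within 5 SD of its mean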;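 also: negative B-score means less thallium flux so channel inhibition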
KCNQ1 pot: human KCNQ1 channel potentiation or activation; CHO-K1 KCNQ1, thallium flux FluxOR fluorescence; active compounds read high; P51787; B-score at 10 µM; 310,000 compounds, 0.35% hits; AID 2648;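 active = fluorescence ratio B-score, a plate-corrected score, at least three library SD, with initial intensity B-score within 5 SD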
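Test system: CHO-K1 cells stably expressing KCNQ1 / Medium: assay buffer / Also added: depolarizing K+/Tl+ stimulus, K2SO4 and Tl2SO4 each 12.5 mM in 5x stock / Incubation: 90 min dye loading and 20 min compound exposure, both at room temperature / Signal: thallium influx via FluxOR fluorescence, kinetic imaging / Evaluation: B score of baseline-normalized fluorescence ratio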
KCNK3 block: human KCNK3 channel inhibition, primary screen; CHO-KCNK3 thallium flux, FluxOR fluorescence; active compounds read low; B-score at 10 µM; 340,000 compounds, 0.84% hits; AID 602410;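 active = B-score under library mean minus 4 SD, starting fluorescence ratio at most library mean plus 5 SD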;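 also: more negative B-score means stronger inhibition of thallium flux through KCNK3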
KCC2 mod: modulators of human KCC2 chloride dependent transport. Q9H2X9. KCC2 cells, thallium flux FluoZin-2 fluorescence. B-score of Tl+ flux slope (higher = more flux/activation; lower = inhibition) at 10 µM. 190,000 compounds, 2.2% hits. AID 1456;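 active = thallium flux slope and its plate-corrected score both differing from the plate sample mean at a set confidence after two filtering rounds, in either direction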;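 also: slope of fluorescence scaled to starting intensity during 10 to 20 s after thallium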
hERG protect: shields human hERG channel from block by proarrhythmic agents | Q12809 | CHO-hERG, FluxOR thallium flux, dofetilide IC70 present | activation (rescue from dofetilide block), less the hit threshold, % at 10 µM | 310,000 compounds, 0.51% hits;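 active = activation above the mean of controls blocked by dofetilide plus 5 SD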;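 also: thallium influx through hERG after potassium depolarization seen as dye fluorescence rise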
KCNQ1 inh: human KCNQ1 channel inhibition | P51787 | CHO-K1 KCNQ1, FluxOR thallium flux fluorescence; active compounds read high | B-score at 10 µM | 310,000 compounds, 1.3% hits;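 active = compounds whose thallium flux B-score, printed positive for inhibition, exceeds three library SD while starting fluorescence stays within three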;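 also: channel opened by potassium depolarization with thallium stimulus after 20 min compound exposure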
KCC2 sec1: confirmation of human KCC2 transport modulators; shares compounds with KCC2 mod; AID 1713; normalised thallium flux (F/F0 slope) at 10 µM; HEK293-KCC2, thallium flux, FluoZin2 fluorescence; active compounds read high; 3,700 compounds, 15% hits;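 active = thallium flux slope above the same plate's solvent-only control mean plus 3 SD; inconclusive = the two replicate wells disagree; inactive = no significant difference from solvent-only control wells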
KCC2 bumet counter: bumetanide-insensitive thallium flux in KCC2 cells with ouabain, counter-screen. 3,700 compounds, 49% hits. AID 1714. HEK293-KCC2 + bumetanide/ouabain, thallium flux FluoZin2; active compounds read high. shares compounds with KCC2 mod. normalized thallium flux at 10 µM;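 active = thallium entry rate above the same plate's blocked-transporter control wells by more than 3 SD; inconclusive = the two repeat wells disagree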;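 also: raw slope of fluorescence over initial fluorescence between 10 and 20 s after thallium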
KCC2 secondary2: KCC2 (human) modulation, second secondary assay; shares compounds with KCC2 mod; HEK293-KCC2, thallium flux FluoZin2 fluorescence; actives lie on both sides; F/F0 rise rate, 10–20 s post-thallium; normalized thallium flux at 10 µM; 3,700 compounds, 23% hits;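 active = thallium flux slope more than 3 SD above or below the plate's solvent-only control mean, mostly below; inconclusive = the two repeat wells disagreed; inactive = no significant shift from solvent-only controls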;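 also: raw slope with 0.1% DMSO as baseline and bumetanide as block control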
HEK293 Tl flux: acts in parental HEK cells, KCC2 counter-screen; shares compounds with KCC2 mod; HEK293 parental cells, thallium flux FluoZin2, ouabain; baseline-ratio fluorescence slope, 10–20 s after thallium; thallium flux rate (normalised fluorescence) at 10 µM; 3,700 compounds, 46% hits; AID 1716;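 active = thallium flux rate significantly above the same plate's solvent-only control wells, beyond their mean plus 3 SD; inconclusive = the two replicate wells gave conflicting results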
KCC2 ouabain: KCC2 (human) modulation, ouabain retest; AID 1717; shares compounds with KCC2 mod; raw Tl+ flux slope (below DMSO = inhibition, above = activation) at 10 µM; HEK293-KCC2, thallium flux FluoZin2 fluorescence; bidirectional: low = inhibitor, high = activator; 3,700 compounds, 48% hits;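 active = thallium flux slope beyond 3 SD from same-plate DMSO control mean in most replicates, usually higher, sometimes lower; inconclusive = repeat tests gave conflicting results; inactive = no significant difference from controls in most replicates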;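 also: slope of initial-normalized fluorescence between seconds 10 and 20 after thallium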
HEK counter2: counter-screen for KCC2 modulators: effect in parental HEK293 cells; shares compounds with KCC2 mod; thallium flux FluoZin-2 fluorescence slope; thallium flux slope at 10 µM; AID 1718; 3,700 compounds, 33% hits;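 active = thallium flux slope above the same plate's solvent-control mean plus 3 SD in both duplicate wells; inconclusive = duplicate wells that disagreed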;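 also: run without ouabain in cells lacking the KCC2 cotransporter; slope of fluorescence scaled to its starting value between 10 and 20 s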
KCNK9 block conf: human KCNK9 inhibitor confirmation. shares compounds with KCNK9 block. HEK293 KCNK9 cells, FluxOR thallium flux fluorescence. inhibition, % at 10 µM. 4,900 compounds, 43% hits. AID 492992;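 active = thallium signal inhibited by more than 5 SD of the compound-free buffer control wells, on both duplicate plates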;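 also: 0% = assay buffer control wells without compound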
Kir2-1 spec: mouse Kir2.1 off-target activity of KCNK9 modulators. shares compounds with KCNK9 block. Kir2.1 cells, FluxOR thallium flux fluorescence. inhibition, % at 10 µM. 4,900 compounds, 4% hits. AID 492993;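 active = thallium signal drop more than 5 SD beyond the mean of the no-compound control wells, seen in both duplicate plates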;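 also: signal is fluorescence rise after thallium addition divided by baseline fluorescence; plate controls were assay buffer only for no effect and full block by chlorpromazine control for full effect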
Target sequence (P35561 whole entry, looked up): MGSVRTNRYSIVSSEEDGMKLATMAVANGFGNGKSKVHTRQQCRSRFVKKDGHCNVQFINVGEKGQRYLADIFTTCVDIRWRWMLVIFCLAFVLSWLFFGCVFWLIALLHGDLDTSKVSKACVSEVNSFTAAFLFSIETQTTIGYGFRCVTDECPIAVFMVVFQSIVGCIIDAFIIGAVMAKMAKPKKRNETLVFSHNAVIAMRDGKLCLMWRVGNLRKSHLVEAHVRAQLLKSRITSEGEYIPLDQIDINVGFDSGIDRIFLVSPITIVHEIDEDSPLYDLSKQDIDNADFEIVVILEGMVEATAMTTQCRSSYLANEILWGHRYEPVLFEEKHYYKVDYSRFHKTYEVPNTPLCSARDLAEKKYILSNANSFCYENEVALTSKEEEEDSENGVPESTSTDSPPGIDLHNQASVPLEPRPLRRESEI
KCNK9 uninduced: non-induced cell nonspecific activity of KCNK9 modulators; shares compounds with KCNK9 block; non-induced KCNK9-HEK293, FluxOR thallium flux; inhibition, % at 10 µM; 4,900 compounds, 40% hits;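 active = thallium signal drop beyond 5 SD of the untreated control mean, on both duplicate plates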;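 also: plate controls were buffer only IC0 wells for no effect and SID17386958 at its maximal inhibitory level for full effect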
* marks the source's active call; other numbers are inactive results; i = inactive; ? = inconclusive; . = not tested or not shown. The list is not random: actives were taken first. Their share in the collection is about 4.1%.

SMILES	KCNK9 block	KCNQ1 pot	KCNK3 block	KCC2 mod	hERG protect	KCNQ1 inh	KCC2 sec1	KCC2 bumet counter	KCC2 secondary2	HEK293 Tl flux	KCC2 ouabain	HEK counter2	KCNK9 block conf	Kir2-1 spec	KCNK9 uninduced
Cc1ccc(CNC(=O)c2ccc(CNS(=O)(=O)c3ccc4c(c3)C(C)(C)C(=O)N4C)cc2)o1	i	i	i	.	-7	i	.	.	.	.	.	.	i	i	i
O=C(N/N=C/c1cc([N+](=O)[O-])cc(Br)c1O)C12CC3CCC(CC(C3)C1)C2	i	25*	i	8.3*	-22	i	0.0087	0.017*	0.033	0.012*	?	?	i	i	i
CCCCn1c(N)c(Sc2ccccc2)c(=O)[nH]c1=O	i	i	i	.	-7	i	.	.	.	.	.	.	.	.	.
Cc1ccc(S(=O)(=O)N(C)c2ccc(C(=O)N3CCc4ccccc4C3)cc2)cc1	i	i	i	-4.8*	-9	i	0.014	0.0039	0.024*	?	0.013*	0.0095	i	i	i
CN1c2ccccc2C(C)(C)[C@]12C=Cc1cc(O)ccc1O2	i	i	i	-3.4*	-27	13*	0.0075	?	0.033	0.007	0.016*	0.011	i	33%*	i
CCC(=O)c1c(CC)c2n3c1CC[C@H]3CCC2	i	i	i	.	-8	i	.	.	.	.	.	.	.	.	.
COc1ccc(C(=O)NC(CC(C)C)C(=O)O)cc1OC (stereo not drawn)	i	i	i	-0.18	-5	i	.	.	.	.	.	.	.	.	.
COc1ccc(C(c2nnnn2Cc2cccs2)N2CCN(c3ccccc3F)CC2)cc1 (stereo not drawn)	-12*	i	i	-4.1*	-5	i	0.0068	?	?	0.0076	0.018*	0.011	28%*	i	38%*
CNS(=O)(=O)c1cccc(C(=O)NNC(=O)c2ccc(COc3ccccc3)cc2)c1	i	i	i	.	-10	i	.	.	.	.	.	.	.	.	.
Cc1ccc(NC(=S)N/N=C2/CCCCc3ccccc32)cc1	i	8*	i	33*	-5	i	0.0073	0.04*	?	0.033*	0.033*	0.031*	i	i	i
COc1ccc(OC)c(NC(=O)C(Sc2ccccc2)c2ccccc2)c1 (stereo not drawn)	-11*	i	i	.	-8	i	0.016	0.0036	0.03	0.007	0.016	0.0094	58%*	i	46%*
c1ccc(CSc2nnnn2-c2cccc3ccccc23)nc1	i	i	i	.	-8	i	.	.	.	.	.	.	.	.	.
CC(=O)Nc1ccc(NC(=O)CSc2ccccn2)cc1	i	i	i	0.34	-9	i	.	.	.	.	.	.	.	.	.

Screening data: PubChem, several laboratories
